Measured values: ChEMBL document CHEMBL1150273, “Aza-peptidyl Michael acceptors. A new class of potent and selective inhibitors of asparaginyl endopeptidases (legumains) from evolutionarily diverse pathogens” (J Med Chem, 2008)
Active and inactive are the calls of the source. The rule behind the calls is not given here.

Columns and labels:
[1] = Inhibition of Trichomonas vaginalis G3 AE1 expressed in Pichia pastoris after 20 mins
Procedure, shortened: (§1)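 Recombinant AE zymogens expressed in Pichia pastoris; SmAE and TvAE1 autoactivated in 0.5 M sodium acetate, 4 mM DTT, pH 4.5, 37 °C, 3 h to overnight; IrAE used without activation. Buffer 0.1 M citrate phosphate, 4 mM DTT, pH 6.8 (SmAE, TvAE1) or pH 5.5 (IrAE). Inhibitor 2.0–0.0002 µM final, 20 min preincubation at room temperature; 10 µM final Cbz-Ala-Ala-Asn-AMC, 20 min; IC50 from RFU/min vs concentration.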

[2] = Inhibition of Ixodes ricinus AE expressed in Pichia pastoris after 20 mins; procedure, shortened: as §1
Schistosoma mansoni = experiment: Inhibition of Schistosoma mansoni AE assessed as ratio of pseudo-first-order inhibition rate constant to inhibitor concentration
Procedure, shortened: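 Autoactivated recombinant SmAE added to six inhibitor concentrations (0–1 µM final) in 0.1 M citrate phosphate, 2 mM DTT, pH 6.8 with 20 µM Cbz-Ala-Ala-Asn-AMC; progress followed every 2 s for 30 min at 25 °C (ex 355, em 460 nm); kobs/[I] by nonlinear regression, corrected for substrate by factor 1.33.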

Caspase-6 (Homo sapiens) = target: T1, Caspase-6 (Homo sapiens) (UniProt P55212); experiment: Inhibition of caspase 6 assessed as ratio of pseudo-first-order inhibition rate constant to inhibitor concentration
T1 sequence (whole entry): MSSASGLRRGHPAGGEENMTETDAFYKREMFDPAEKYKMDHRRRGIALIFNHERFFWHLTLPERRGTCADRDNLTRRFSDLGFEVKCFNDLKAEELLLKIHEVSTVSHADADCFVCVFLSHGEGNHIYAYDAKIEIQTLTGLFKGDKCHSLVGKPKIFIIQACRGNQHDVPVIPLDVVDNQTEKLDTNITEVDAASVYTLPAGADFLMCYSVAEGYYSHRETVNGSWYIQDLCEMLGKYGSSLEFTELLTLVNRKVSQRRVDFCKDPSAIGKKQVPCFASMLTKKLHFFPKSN
Procedure, shortened: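 Caspase-6 at 5 nM final, assayed in the same Pipes/NaCl/CHAPS/sucrose/DTT buffer, pH 7.2, 37 °C with Ac-Asp-Glu-Val-Asp-AMC by the progress curve method; inhibitor stocks 5 × 10^-3 to 2.42 × 10^-6 M in DMSO; rates corrected for substrate using KM 236.35 µM.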

[3] = target: T2, Clostripain (Clostridium histolyticum) (UniProt P09870); experiment: Inhibition of sClostridium histolyticum clostripain assessed as ratio of pseudo-first-order inhibition rate constant to inhibitor concentration; details: Hathewaya histolytica
T2 sequence (whole entry): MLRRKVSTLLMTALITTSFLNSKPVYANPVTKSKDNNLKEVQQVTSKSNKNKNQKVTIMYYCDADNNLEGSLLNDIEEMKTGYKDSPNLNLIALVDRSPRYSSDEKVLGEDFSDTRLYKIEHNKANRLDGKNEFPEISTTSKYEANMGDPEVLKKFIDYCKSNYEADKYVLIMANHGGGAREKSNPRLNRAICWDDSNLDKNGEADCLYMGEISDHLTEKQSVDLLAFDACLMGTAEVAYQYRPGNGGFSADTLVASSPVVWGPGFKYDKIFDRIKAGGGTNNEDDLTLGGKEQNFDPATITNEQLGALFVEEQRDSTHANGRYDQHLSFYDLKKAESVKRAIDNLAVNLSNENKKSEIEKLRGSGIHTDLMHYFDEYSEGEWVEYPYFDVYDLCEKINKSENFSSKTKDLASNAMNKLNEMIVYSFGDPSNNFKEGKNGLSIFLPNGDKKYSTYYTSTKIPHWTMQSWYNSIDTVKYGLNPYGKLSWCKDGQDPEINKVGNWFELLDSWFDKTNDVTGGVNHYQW
Procedure, shortened: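 Clostripain activated in 8 mM DTT, then incubated with inhibitor (DMSO) in 20 mM Tris-HCl, 10 mM CaCl2, 0.005% Brij 35, 2 mM DTT, pH 7.6; aliquots taken at intervals into buffer with Cbz-Phe-Arg-AMC; fluorescence at 465 nm; pseudo-first-order kinetics.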

[4] = Stability assessed as half life in citrate phosphate buffer at pH 5.8 in presence of dithiothreitol; type: physicochemical; details: citrate phosphate buffer with dithiothreitol

IC50 [1] [nM]	Activity (Caspase-6 (Homo sapiens))	Activity [3]	half-life [4] [h]	Compound	IC50 [2] [nM]	Ratio (Schistosoma mansoni) [M⁻¹ s⁻¹]
10	inactive	inactive	–	C[C@H](NC(=O)OCc1ccccc1)C(=O)N[C@@H](C)C(=O)NN(CC(N)=O)C(=O)/C=C/C(=O)N(Cc1ccccc1)Cc1ccccc1	450	5800
0.55	inactive	inactive	6.27	C[C@H](NC(=O)OCc1ccccc1)C(=O)N[C@@H](C)C(=O)NN(CC(N)=O)C(=O)/C=C/C(=O)N(C)Cc1ccccc1	< 1	–
4.5	inactive	inactive	0.317	CCOC(=O)/C=C/C(=O)N(CC(N)=O)NC(=O)[C@H](C)NC(=O)[C@H](C)NC(=O)OCc1ccccc1	4.5	–
< 1	inactive	inactive	–	C[C@H](NC(=O)OCc1ccccc1)C(=O)N[C@@H](C)C(=O)NN(CC(N)=O)C(=O)/C=C/C(=O)N(C)Cc1cccc2ccccc12	5.5	16900
